Laboratory results from ChEMBL document CHEMBL1142136, “Contribution of target gene mutations and efflux to decreased susceptibility of Salmonella enterica serovar typhimurium to fluoroquinolones and other antimicrobials” (2007).
≈ marks a conversion by molar mass, not a printed value.

Key:
Type in all cases: functional, Salmonella enterica subsp. enterica serovar Typhimurium
Salmonella typhimurium [1] = assay: Antimicrobial activity against Salmonella enterica serovar Typhimurium S21 tolC::Kan
How it was run: (§1)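 MICs by automated broth microdilution panels, interpreted to CLSI broth microdilution standards. Ciprofloxacin additionally tested by agar dilution across 0.0075 to 128 μg/ml. Quality control strains: E. coli ATCC 25922 and 35218, Enterococcus faecalis ATCC 29212, S. aureus ATCC 29213, P. aeruginosa ATCC 27853. Test strains are kanamycin-marked deletion mutants of ground-beef isolate S21.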

Salmonella typhimurium [2] = assay: Antimicrobial activity against Salmonella enterica serovar Typhimurium S21-4 gyrA+ with ParC S80I mutation
How it was run: (§2)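 MICs measured by broth microdilution on the Sensititre automated system and interpreted by CLSI broth microdilution standards. Ciprofloxacin was also tested by agar dilution, widening the range to 0.0075–128 μg/ml. Quality control strains were E. coli ATCC 25922 and 35218, E. faecalis ATCC 29212, S. aureus ATCC 29213 and P. aeruginosa ATCC 27853.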

Salmonella typhimurium [3] = assay: Antimicrobial activity against Salmonella enterica serovar Typhimurium S21-1 gyrA+; how it was run: as §2
Salmonella typhimurium [4] = assay: Antimicrobial activity against Salmonella enterica serovar Typhimurium CHS38 gyrA+ with GyrA D87G mutation; how it was run: as §2
Salmonella typhimurium [5] = assay: Antimicrobial activity against Salmonella enterica serovar Typhimurium CS3 acrAB::Kan with GyrA S83F, D87N, ParC S80I mutation; how it was run: as §2
Salmonella typhimurium [6] = assay: Antimicrobial activity against Salmonella enterica serovar Typhimurium CS9 gyrA+ with GyrA S83F, D87N, ParC S80I mutation; how it was run: as §2
Salmonella typhimurium [7] = assay: Antimicrobial activity against Salmonella enterica serovar Typhimurium CS9 with GyrA S83F, D87N, ParC S80I mutation; how it was run: as §2
Salmonella typhimurium [8] = assay: Antimicrobial activity against Salmonella enterica serovar Typhimurium S21-2 gyrA+ with ParC S80I mutation; how it was run: as §2
Salmonella typhimurium [9] = assay: Antimicrobial activity against Salmonella enterica serovar Typhimurium S21-4 with GyrA S83F, ParC S80I mutation; how it was run: as §2
Salmonella typhimurium [10] = assay: Antimicrobial activity against Salmonella enterica serovar Typhimurium S21 gyrA+; how it was run: as §2
Salmonella typhimurium [11] = assay: Antimicrobial activity against Salmonella enterica serovar Typhimurium CHS38 with GyrA D87G mutation; how it was run: as §2
Salmonella typhimurium [12] = assay: Antimicrobial activity against Salmonella enterica serovar Typhimurium CHS14 with GyrA D87G mutation; how it was run: as §2
Salmonella typhimurium [13] = assay: Antimicrobial activity against Salmonella enterica serovar Typhimurium CHS18 acrAB::Kan with GyrA S38F mutation; how it was run: as §2
Salmonella typhimurium [14] = assay: Antimicrobial activity against Salmonella enterica serovar Typhimurium S21-4 acrAB::Kan with GyrA S83F, ParC S80I mutation; how it was run: as §2
Salmonella typhimurium [15] = assay: Antimicrobial activity against Salmonella enterica serovar Typhimurium S21; how it was run: as §2
Salmonella typhimurium [16] = assay: Antimicrobial activity against Salmonella enterica serovar Typhimurium CS1 with GyrA S83F, D87N, ParC S80I mutation; how it was run: as §2
Salmonella typhimurium [17] = assay: Antimicrobial activity against Salmonella enterica serovar Typhimurium CHS14 acrAB::Kan with GyrA D87G mutation; how it was run: as §2
Salmonella typhimurium [18] = assay: Antimicrobial activity against Salmonella enterica serovar Typhimurium CS3 with GyrA S83F, D87N, ParC S80I mutation; how it was run: as §2
Salmonella typhimurium [19] = assay: Antimicrobial activity against Salmonella enterica serovar Typhimurium S21-3 gyrA+ with ParC S80I mutation; how it was run: as §2
Salmonella typhimurium [20] = assay: Antimicrobial activity against Salmonella enterica serovar Typhimurium CS3 gyrA+ with GyrA S83F, D87N, ParC S80I mutation; how it was run: as §2
Salmonella typhimurium [21] = assay: Antimicrobial activity against Salmonella enterica serovar Typhimurium S21-3 acrAB::Kan with GyrA S83F, ParC S80I mutation; how it was run: as §2
Salmonella typhimurium [22] = assay: Antimicrobial activity against Salmonella enterica serovar Typhimurium CHS14 gyrA+ with GyrA D87G mutation; how it was run: as §2
Salmonella typhimurium [23] = assay: Antimicrobial activity against Salmonella enterica serovar Typhimurium GyrA S21-1 acrAB::Kan with GyrA S83F mutation; how it was run: as §2
Salmonella typhimurium [24] = assay: Antimicrobial activity against Salmonella enterica serovar Typhimurium CHS14 tolC::Kan with GyrA D87G mutant; how it was run: as §2
Salmonella typhimurium [25] = assay: Antimicrobial activity against Salmonella enterica serovar Typhimurium CHS18 tolC::Kan with GyrA S38F mutation; how it was run: as §2
Salmonella typhimurium [26] = assay: Antimicrobial activity against Salmonella enterica serovar Typhimurium S21-2 acrAB::Kan with GyrA S83F, ParC S80I mutation; how it was run: as §2
Salmonella typhimurium [27] = assay: Antimicrobial activity against Salmonella enterica serovar Typhimurium S21-3 with GyrA S83F, ParC S80I mutation; how it was run: as §2
Salmonella typhimurium [28] = assay: Antimicrobial activity against Salmonella enterica serovar Typhimurium S21-2 tolC::Kan with GyrA S83F, ParC S80I mutation; how it was run: as §2
Salmonella typhimurium [29] = assay: Antimicrobial activity against Salmonella enterica serovar Typhimurium CS1 tolC::Kan with GyrA S83F, D87N, ParC S80I mutation; how it was run: as §2
Salmonella typhimurium [30] = assay: Antimicrobial activity against Salmonella enterica serovar Typhimurium CS1 gyrA+ with GyrA S83F, D87N, ParC S80I mutation; how it was run: as §2
Salmonella typhimurium [31] = assay: Antimicrobial activity against Salmonella enterica serovar Typhimurium CHS18 with GyrA S38F mutation; how it was run: as §2
Salmonella typhimurium [32] = assay: Antimicrobial activity against Salmonella enterica serovar Typhimurium S21-3 tolC::Kan with GyrA S83F, ParC S80I mutation; how it was run: as §2
Salmonella typhimurium [33] = assay: Antimicrobial activity against Salmonella enterica serovar Typhimurium CS3 tolC::Kan with GyrA S83F, D87N, parC S80I mutation; how it was run: as §2
Salmonella typhimurium [34] = assay: Antimicrobial activity against Salmonella enterica serovar Typhimurium CHS38 tolC::Kan with GyrA D87G mutation; how it was run: as §2
Salmonella typhimurium [35] = assay: Antimicrobial activity against Salmonella enterica serovar Typhimurium CS9 acrAB::Kan with GyrA S83F, D87N, ParC S80I mutation; how it was run: as §2
Salmonella typhimurium [36] = assay: Antimicrobial activity against Salmonella enterica serovar Typhimurium S21-1 tolC::Kan with GyrA S83F mutation; how it was run: as §2
Salmonella typhimurium [37] = assay: Antimicrobial activity against Salmonella enterica serovar Typhimurium S21-1 GyrA S83F mutant; how it was run: as §2
Salmonella typhimurium [38] = assay: Antimicrobial activity against Salmonella enterica serovar Typhimurium S21-4 tolC::Kan with GyrA S83F, ParC S80I mutation; how it was run: as §2
Salmonella typhimurium [39] = assay: Antimicrobial activity against Salmonella enterica serovar Typhimurium S21-2 with GyrA S83F, ParC S80I mutation; how it was run: as §2
Salmonella typhimurium [40] = assay: Antimicrobial activity against Salmonella enterica serovar Typhimurium CHS18 gyrA+ with GyrA S38F mutation; how it was run: as §2
Salmonella typhimurium [41] = assay: Antimicrobial activity against Salmonella enterica serovar Typhimurium CS9 tolC::Kan with GyrA S83F, D87N, ParC S80I mutation; how it was run: as §2
Salmonella typhimurium [42] = assay: Antimicrobial activity against Salmonella enterica serovar Typhimurium S21 acrAB::Kan; how it was run: as §1
Salmonella typhimurium [43] = assay: Antimicrobial activity against Salmonella enterica serovar Typhimurium CHS38 acrAB::Kan with GyrA D87G mutation; how it was run: as §2
Salmonella typhimurium [44] = assay: Antimicrobial activity against Salmonella enterica serovar Typhimurium CS1 acrAB::Kan with GyrA S83F, D87N, ParC S80I mutation; how it was run: as §2

SMILES: C[C@@H]1CN(c2c(F)c(F)c3c(=O)c(C(=O)O)cn(C4CC4)c3c2F)C[C@H](C)N1 [ORBIFLOXACIN]
- MIC (Salmonella typhimurium [1]): < 0.015 mg/L
- MIC (Salmonella typhimurium [2]): 8 mg/L (≈ 20.2 µM)
- MIC (Salmonella typhimurium [3]): 0.12 mg/L (≈ 0.304 µM)
- MIC (Salmonella typhimurium [4]): < 0.15 mg/L
- MIC (Salmonella typhimurium [5]): 4 mg/L (≈ 10.1 µM)
- MIC (Salmonella typhimurium [6]): 0.25 mg/L (≈ 0.632 µM)
- MIC (Salmonella typhimurium [7]): > 16 mg/L
- MIC (Salmonella typhimurium [8]): 2 mg/L (≈ 5.06 µM)
- MIC (Salmonella typhimurium [9]): 16 mg/L (≈ 40.5 µM)
- MIC (Salmonella typhimurium [10]): 0.12 mg/L (≈ 0.304 µM)
- MIC (Salmonella typhimurium [11]): 0.5 mg/L (≈ 1.26 µM)
- MIC (Salmonella typhimurium [12]): 1 mg/L (≈ 2.53 µM)
- MIC (Salmonella typhimurium [13]): 0.5 mg/L (≈ 1.26 µM)
- MIC (Salmonella typhimurium [14]): 0.12 mg/L (≈ 0.304 µM)
- MIC (Salmonella typhimurium [15]): 0.12 mg/L (≈ 0.304 µM)
- MIC (Salmonella typhimurium [16]): > 16 mg/L
- MIC (Salmonella typhimurium [17]): 0.03 mg/L (≈ 0.0759 µM)
- MIC (Salmonella typhimurium [18]): > 16 mg/L
- MIC (Salmonella typhimurium [19]): 2 mg/L (≈ 5.06 µM)
- MIC (Salmonella typhimurium [20]): 0.25 mg/L (≈ 0.632 µM)
- MIC (Salmonella typhimurium [21]): 0.5 mg/L (≈ 1.26 µM)
- MIC (Salmonella typhimurium [22]): 0.12 mg/L (≈ 0.304 µM)
- MIC (Salmonella typhimurium [23]): 0.12 mg/L (≈ 0.304 µM)
- MIC (Salmonella typhimurium [24]): 0.03 mg/L (≈ 0.0759 µM)
- MIC (Salmonella typhimurium [25]): 0.06 mg/L (≈ 0.152 µM)
- MIC (Salmonella typhimurium [26]): 0.25 mg/L (≈ 0.632 µM)
- MIC (Salmonella typhimurium [27]): 16 mg/L (≈ 40.5 µM)
- MIC (Salmonella typhimurium [28]): 0.25 mg/L (≈ 0.632 µM)
- MIC (Salmonella typhimurium [29]): 4 mg/L (≈ 10.1 µM)
- MIC (Salmonella typhimurium [30]): 0.25 mg/L (≈ 0.632 µM)
- MIC (Salmonella typhimurium [31]): 1 mg/L (≈ 2.53 µM)
- MIC (Salmonella typhimurium [32]): 0.5 mg/L (≈ 1.26 µM)
- MIC (Salmonella typhimurium [33]): 4 mg/L (≈ 10.1 µM)
- MIC (Salmonella typhimurium [34]): < 0.015 mg/L
- MIC (Salmonella typhimurium [35]): 4 mg/L (≈ 10.1 µM)
- MIC (Salmonella typhimurium [36]): 0.12 mg/L (≈ 0.304 µM)
- MIC (Salmonella typhimurium [37]): 2 mg/L (≈ 5.06 µM)
- MIC (Salmonella typhimurium [38]): 0.12 mg/L (≈ 0.304 µM)
- MIC (Salmonella typhimurium [39]): 16 mg/L (≈ 40.5 µM)
- MIC (Salmonella typhimurium [40]): 0.12 mg/L (≈ 0.304 µM)
- MIC (Salmonella typhimurium [41]): 4 mg/L (≈ 10.1 µM)
- MIC (Salmonella typhimurium [42]): < 0.015 mg/L
- MIC (Salmonella typhimurium [43]): 0.06 mg/L (≈ 0.152 µM)
- MIC (Salmonella typhimurium [44]): 4 mg/L (≈ 10.1 µM)
